Calls of active or inactive are those of the source.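 The calls were made as follows: active = mean IC50 at or below 20 µM in a cell killing test; inactive = the rest.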 Bounds are passed on as bounds.

The experiment deals with CHO-XBP1 cytotoxicity, ATPlite luminescence, 6 h. The experiment can be described thus: cytotoxicity in CHO-XBP1 reporter cells, SAR follow-up, cytotoxicity control for UPR apoptotic arm activator project, cell-based, 6 h exposure, ATPlite luminescence (AID 588570). Summed up: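 Test system: CHO-XBP1 cells / Technique: ATP-based luminescence with ATPLite 1-Step reagent / Medium: F12 plus 10% FBS / Doses: dose-response series, DMSO ≤1% / Incubation: 16-18 h attachment, 6 h exposure, 37 °C, 5% CO2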
Background: ATP-based viability assays read luminescence as a measure of living cells.
One may read the IC50 as the concentration at which inhibition is half-maximal. `O=C(Nc1nc2ccc(C(F)(F)F)cc2s1)c1ccccn1`: the IC50 is 4.62 µM.
As for `CC1CCN(S(=O)(=O)c2ccc(NC(=O)c3ccc([N+](=O)[O-])o3)cc2)CC1`, the IC50 is > 80 µM (inactive).
The figure for `O=C(Nc1nc2cc(F)ccc2s1)c1ccccn1` is 2.62 µM.
`O=C(Nc1ccc(S(=O)(=O)N2CCCCC2)cc1)c1ccc([N+](=O)[O-])o1`: the IC50 is > 80 µM (inactive).
As for `O=C(Nc1nc2cccc(F)c2s1)c1ccccn1`, the half-maximal inhibitory concentration (IC50) is 7.08 µM.
`O=C(Nc1nc2c(F)cccc2s1)c1ccccn1`: the IC50 was 4.11 µM.
On to `O=C(Nc1ccc(S(=O)(=O)c2ccccc2)cc1)c1ccc([N+](=O)[O-])o1`, for which the IC50 is > 80 µM (inactive).
Turning to `O=C(Nc1nc2c(F)cc(F)cc2s1)c1ccccn1`, the IC50 was 10.7 µM.
In the case of `O=C(Nc1ccc(S(=O)(=O)N2CCC(F)CC2)cc1)c1ccc([N+](=O)[O-])o1`, the IC50 was > 80 µM (inactive).
As to `O=C(Nc1ccc(S(=O)(=O)N2CCNCC2)cc1)c1ccc([N+](=O)[O-])o1`, the IC50 is > 80 µM (inactive).
Take `O=C(Nc1ccc(S(=O)(=O)N2CCC(O)CC2)cc1)c1ccc([N+](=O)[O-])o1`: the IC50 is > 80 µM (inactive).
With `O=C(Nc1nc2cc(F)cc(F)c2s1)c1ccccn1`, the IC50 is 9.35 µM.
With `CC1CN(S(=O)(=O)c2ccc(NC(=O)c3ccc([N+](=O)[O-])o3)cc2)CC(C)O1` (stereo not given), the IC50 was > 80 µM (inactive).
For the molecule `O=C(Nc1nc2c(F)ccc(F)c2s1)c1ccccn1`, the IC50 is 32.3 µM (inactive).
Consider `O=C(Nc1nc2c(F)c(F)ccc2s1)c1ccccn1`, for which the IC50 was 4.29 µM.
As for `O=C(Nc1ccc(S(=O)(=O)N2CCOCC2)cc1)c1ccc([N+](=O)[O-])s1`, the IC50 was > 80 µM (inactive).
On to `O=C(Nc1ccc(S(=O)(=O)N2CCOCC2)cc1)c1ccc([N+](=O)[O-])o1`, for which the IC50 is > 80 µM (inactive).
As to `O=C(Nc1ccc(S(=O)(=O)N2CCC3(CCCCC3)CC2)cc1)c1ccc([N+](=O)[O-])o1`, the IC50 was > 80 µM (inactive).
For the molecule `O=C(Nc1nc2c(Cl)cc(Cl)cc2s1)c1ccccn1`, the IC50 is > 80 µM (inactive).
Consider `Cc1cc(C)c2nc(NC(=O)c3ccccn3)sc2c1`, for which the IC50 is 15.2 µM.
As for `CC1(C)CCN(S(=O)(=O)c2ccc(NC(=O)c3ccc([N+](=O)[O-])o3)cc2)CC1`, the IC50 is > 80 µM (inactive).
Regarding `O=C(Nc1ccc(S(=O)(=O)C2CCCCC2)cc1)c1ccc([N+](=O)[O-])o1`, the IC50 is > 80 µM (inactive).
`O=C(Nc1ccc(S(=O)(=O)N2CCC(Cl)CC2)cc1)c1ccc([N+](=O)[O-])o1`: the IC50 was > 80 µM (inactive).
Consider `O=C(Nc1nc2ccc(F)cc2s1)c1ccccn1`, for which the IC50 is 4.78 µM.
In the case of `O=C(Nc1nc2cc(F)c(F)cc2s1)c1ccccn1`, the IC50 is 5.1 µM.
`O=C(Nc1ccc(S(=O)(=O)C2CCOCC2)cc1)c1ccc([N+](=O)[O-])o1`: the IC50 is > 80 µM (inactive).
The figure for `O=C(Nc1nc2ccc(Cl)cc2s1)c1ccccn1` is 3.81 µM.
As to `CC(C)(C)C1CCN(S(=O)(=O)c2ccc(NC(=O)c3ccc([N+](=O)[O-])o3)cc2)CC1`, the IC50 is > 80 µM (inactive).
On to `O=C(Nc1ccc(S(=O)(=O)N2CCCC2)cc1)c1ccc([N+](=O)[O-])o1`, for which the IC50 was 74.6 µM (inactive).
On to `O=C(Nc1nc2ccc(F)c(F)c2s1)c1ccccn1`, for which the IC50 is 14 µM.
